Test [1] has as its target D(1B) dopamine receptor (Homo sapiens) (UniProt P21918). The test can be described thus: Antagonist activity at D5 receptor (unknown origin) stably expressed in CHOK1 cells assessed as inhibition of dopamine-induced beta-arrestin recruitment measured after 90 mins by luminescence assay. The format is cell-based.
For test [2], the target named is T1, D(4) dopamine receptor (Homo sapiens, UniProt P21917).
T1 sequence (P21917 whole entry): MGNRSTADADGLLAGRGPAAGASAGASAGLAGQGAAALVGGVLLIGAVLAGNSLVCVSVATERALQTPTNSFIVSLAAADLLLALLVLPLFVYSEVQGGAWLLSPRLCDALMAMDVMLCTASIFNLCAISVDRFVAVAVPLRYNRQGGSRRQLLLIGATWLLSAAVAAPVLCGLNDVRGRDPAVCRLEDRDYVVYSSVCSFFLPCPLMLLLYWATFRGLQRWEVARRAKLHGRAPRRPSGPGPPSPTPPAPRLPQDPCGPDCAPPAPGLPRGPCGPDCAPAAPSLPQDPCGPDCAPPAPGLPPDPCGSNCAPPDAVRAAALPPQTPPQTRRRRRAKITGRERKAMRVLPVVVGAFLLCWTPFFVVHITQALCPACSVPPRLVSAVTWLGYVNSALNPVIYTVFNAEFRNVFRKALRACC
The test can be described thus: Antagonist activity at human D4 receptor expressed in CHOK1 cells assessed as inhibition of dopamine-induced beta-arrestin recruitment measured after 90 mins by luminescence assay. As to conditions: read-out: IC50. It counts as cell-based. In general terms: Activated receptors often draw arrestin, which recruitment assays turn into a signal.

Test [3] has as its target T2, D(2) dopamine receptor (Homo sapiens, UniProt P14416). The test can be described thus: Agonist activity at human D2L receptor expressed in CHOK1 cells assessed as induction of beta-arrestin recruitment measured after 90 mins by luminescence assay relative to control. It counts as cell-based. In short, it runs like this:
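PathHunter enzyme-complementation assay in CHO-K1 cells stably expressing human D2R long isoform, seeded 2625 cells/well and incubated overnight. Compounds diluted in PBS with 0.2 μM sodium metabisulfite, tested at multiple concentrations, 90 min at 37 °C. Detection reagent then 45–60 min at room temperature, luminescence read. Normalized to maximal dopamine response. Nonlinear regression of triplicate runs, n = 3–4.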

In test [4] the target is T1, D(4) dopamine receptor. Nature of the test: Displacement of [3H]N-methylspiperone from human D4.4 receptor expressed in HEK293 cell membranes measured after 60 mins by scintillation counting method. Put shortly:
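Frozen HEK293 membranes stably expressing human D4.4R (30 μg/well) in EBSS-bicarbonate buffer, pH 7.4, were incubated with 0.4 nM [3H]N-methylspiperone and half-log compound dilutions (30% DMSO vehicle) for 60 min at room temperature. Nonspecific binding was defined by 10 μM (+)-butaclamol. Samples were filtered on GF/B filters and counted by scintillation.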

Test [5] has as its target D(1A) dopamine receptor (Homo sapiens) (UniProt P21728). The test can be described thus: Agonist activity at D1 receptor (unknown origin) stably expressed in CHOK1 cells assessed as induction of beta-arrestin recruitment measured after 90 mins by luminescence assay. The format is cell-based.
Test [6] deals with T3, D(3) dopamine receptor (Homo sapiens, UniProt P35462). Nature of the test: Antagonist activity at human D3 receptor expressed in CHOK1 cells assessed as inhibition of dopamine-induced beta-arrestin recruitment measured after 90 mins by luminescence assay relative to control. The format is cell-based. Put shortly:
(§1)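 Antagonist-mode PathHunter β-arrestin assay in CHO-K1 cells stably expressing human D2R long isoform or D3R, seeded overnight. Compound dilutions in PBS with 0.2 μM metabisulfite were co-incubated with an EC80 dopamine concentration for 90 min at 37 °C. Detection reagent was added for 45–60 min at room temperature, then luminescence was read. Values are % of dopamine EC80 response, from nonlinear regression of triplicate runs, n = 3–4.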

Test [7] concerns the target T4, D(4) dopamine receptor (Homo sapiens) (UniProt P21917).
T4 sequence (whole entry): T1 sequence (P21917 whole entry)
Nature of the test: Agonist activity at human D4 receptor expressed in CHOK1 cells assessed as inhibition of forskolin-induced cAMP accumulation measured after 30 mins by Eu-cAMP tracer based TR-FRET assay relative to dopamine. The format is functional, cell-based. In short, it runs like this:
(§2)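 LANCE Ultra TR-FRET cAMP assay in CHO-K1 cells stably expressing human D2R long isoform or D4R. Cells were plated in HBSS/5 mM HEPES/0.2 μM metabisulfite, then immediately given compound plus forskolin (10 μM final) for 30 min at room temperature. Eu-cAMP tracer and ULight-anti-cAMP were added for 2 h in the dark. Values are % of maximal dopamine signal, nonlinear regression of triplicate runs, n = 3–4.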
Background: Cyclic AMP is a second messenger, typically raised through Gs and lowered through Gi signalling.

Test [8] concerns the target D(1A) dopamine receptor (Homo sapiens) (UniProt P21728). The test can be described thus: Antagonist activity at D1 receptor (unknown origin) stably expressed in CHOK1 cells assessed as inhibition of dopamine-induced beta-arrestin recruitment measured after 90 mins by luminescence assay. The format is cell-based.
Test [9] concerns the target T3, D(3) dopamine receptor. Nature of the test: Agonist activity at human D3 receptor expressed in CHOK1 cells assessed as induction of beta-arrestin recruitment measured after 90 mins by luminescence assay relative to control. It counts as cell-based. In short, it runs like this:
(§3)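 PathHunter enzyme-complementation assay in CHO-K1 cells stably expressing human D2R long isoform, D3R or D4R, seeded overnight in Ham's F12/10% FBS. Compounds were diluted in PBS with 0.2 μM sodium metabisulfite and applied at multiple concentrations for 90 min at 37 °C. Detection reagent was added for 45–60 min at room temperature, then luminescence was read. Values are % of maximal dopamine response, from nonlinear regression of triplicate runs, mean ± SEM, n = 3–4.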

Test [10] has as its target T3, D(3) dopamine receptor. The test can be described thus: Antagonist activity at human D3 receptor expressed in CHOK1 cells assessed as inhibition of dopamine-induced beta-arrestin recruitment measured after 90 mins by luminescence assay. It counts as cell-based. As to conditions: read-out: IC50. Put shortly: as §1
Test [11] concerns the target T1, D(4) dopamine receptor. The test can be described thus: Antagonist activity at human D4 receptor expressed in CHOK1 cells assessed as suppression of dopamine-induced inhibition of forskolin-stimulated cAMP accumulation measured after 30 mins by Eu-cAMP tracer based TR-FRET assay. The format is functional, cell-based.
Test [12] concerns the target T3, D(3) dopamine receptor. Nature of the test: Displacement of [3H]N-methylspiperone from human D3 receptor expressed in HEK293 cell membranes measured after 60 mins by scintillation counting method. In short, it runs like this: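 HEK293 cells stably expressing human D3R; membranes in EBSS buffer pH 7.4, stored at −80 °C. 20 μg protein/well with 0.4 nM [3H]N-methylspiperone (final), half-log dilutions in 30% DMSO, in triplicate. 60 min at room temperature, then GF/B filtration. Nonspecific binding with 10 μM (+)-butaclamol.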

In test [13] the target is T1, D(4) dopamine receptor. The test can be described thus: Agonist activity at human D4 receptor expressed in CHOK1 cells assessed as inhibition of forskolin-induced cAMP accumulation measured after 30 mins by Eu-cAMP tracer based TR-FRET assay. It counts as functional, cell-based. The note with it: read-out: EC50. In short, it runs like this:
as §2

Test [14] has as its target T1, D(4) dopamine receptor. The test can be described thus: Agonist activity at human D4 receptor expressed in CHOK1 cells assessed as induction of beta-arrestin recruitment measured after 90 mins by luminescence assay. It counts as cell-based. As to conditions: read-out: EC50. Put shortly: as §3
The target of test [15] is T3, D(3) dopamine receptor. The test can be described thus: Agonist activity at human D3 receptor expressed in CHOK1 cells assessed as induction of beta-arrestin recruitment measured after 90 mins by luminescence assay. The note with it: read-out: EC50. It counts as cell-based. In short, it runs like this: as §3
In test [16] the target is T4, D(4) dopamine receptor (Homo sapiens). The test can be described thus: Antagonist activity at human D4 receptor expressed in CHOK1 cells assessed as inhibition of dopamine-induced beta-arrestin recruitment measured after 90 mins by luminescence assay relative to control. The format is cell-based. More on the design: concentration or dose not given beside the values.

The target in test [17] is T1, D(4) dopamine receptor. The test can be described thus: Displacement of [3H](R)-(+)-7-OH-DPAT from human D4.4 receptor expressed in HEK293 cell membranes measured after 90 mins by scintillation counting method. In short, it runs like this:
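HEK293 cells stably expressing human D4.4R; membranes used fresh in 50 mM Tris, 10 mM MgCl2, 1 mM EDTA, pH 7.4. 60 μg protein/well with 3 nM [3H]-(R)-(+)-7-OH-DPAT (final), half-log dilutions in 30% DMSO, in triplicate. 90 min at room temperature, then GF/B filtration. Nonspecific binding with 10 μM (+)-butaclamol.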
(Loss of bound radioactivity is the signal in a displacement assay; it reports binding, not function.)

Test [18] deals with T2, D(2) dopamine receptor. The test can be described thus: Agonist activity at human D2L receptor expressed in CHOK1 cells assessed as inhibition of forskolin-induced cAMP accumulation measured after 30 mins by Eu-cAMP tracer based TR-FRET assay relative to dopamine. The note with it: 0.5 h. It counts as cell-based.
For test [19], the target named is D(1B) dopamine receptor (Homo sapiens) (UniProt P21918). The test can be described thus: Agonist activity at D5 receptor (unknown origin) stably expressed in CHOK1 cells assessed as induction of beta-arrestin recruitment measured after 90 mins by luminescence assay. It counts as cell-based.
In test [20] the target is T4, D(4) dopamine receptor (Homo sapiens). The test can be described thus: Agonist activity at human D4 receptor expressed in CHOK1 cells assessed as induction of beta-arrestin recruitment measured after 90 mins by luminescence assay relative to control. The format is cell-based. In short, it runs like this:
as §3

Test [21] has the same target. The test can be described thus: Antagonist activity at human D4 receptor expressed in CHOK1 cells assessed as suppression of dopamine-induced inhibition of forskolin-stimulated cAMP accumulation measured after 30 mins by Eu-cAMP tracer based TR-FRET assay relative to dopamine. The format is functional, cell-based. The arrangement: concentration or dose not given beside the values.

Test [22] addresses T3, D(3) dopamine receptor. The test can be described thus: Displacement of [3H](R)-(+)-7-OH-DPAT from human D3 receptor expressed in HEK293 cell membranes measured after 90 mins by scintillation counting method. In short, it runs like this:
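Fresh HEK293 hD3R membranes (40 μg/well) in 50 mM Tris, 10 mM MgCl2, 1 mM EDTA, pH 7.4 were incubated with 0.5 nM [3H]-(R)-(+)-7-OH-DPAT and half-log compound dilutions in 30% DMSO for 90 min at room temperature. Nonspecific binding was defined with 10 μM (+)-butaclamol. Samples were filtered on PEI-soaked GF/B filters and counted by scintillation.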

Molecules are shown by their SMILES. The source made the active and inactive calls. The calls are words filed in the database; no cut-off is given here.

T3 sequence (P35462 whole entry, canonical isoform): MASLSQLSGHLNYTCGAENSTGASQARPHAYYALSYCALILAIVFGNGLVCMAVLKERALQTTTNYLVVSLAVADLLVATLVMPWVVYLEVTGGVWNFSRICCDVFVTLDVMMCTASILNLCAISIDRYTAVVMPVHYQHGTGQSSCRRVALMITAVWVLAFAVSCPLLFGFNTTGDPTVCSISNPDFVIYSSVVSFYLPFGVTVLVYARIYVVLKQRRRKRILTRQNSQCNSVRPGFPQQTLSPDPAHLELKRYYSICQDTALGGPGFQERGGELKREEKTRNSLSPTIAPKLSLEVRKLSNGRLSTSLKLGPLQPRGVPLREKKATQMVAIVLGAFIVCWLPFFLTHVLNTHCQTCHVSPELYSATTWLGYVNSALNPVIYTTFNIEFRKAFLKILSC
Chain of D(1B) dopamine receptor (Homo sapiens) (P21918 whole entry): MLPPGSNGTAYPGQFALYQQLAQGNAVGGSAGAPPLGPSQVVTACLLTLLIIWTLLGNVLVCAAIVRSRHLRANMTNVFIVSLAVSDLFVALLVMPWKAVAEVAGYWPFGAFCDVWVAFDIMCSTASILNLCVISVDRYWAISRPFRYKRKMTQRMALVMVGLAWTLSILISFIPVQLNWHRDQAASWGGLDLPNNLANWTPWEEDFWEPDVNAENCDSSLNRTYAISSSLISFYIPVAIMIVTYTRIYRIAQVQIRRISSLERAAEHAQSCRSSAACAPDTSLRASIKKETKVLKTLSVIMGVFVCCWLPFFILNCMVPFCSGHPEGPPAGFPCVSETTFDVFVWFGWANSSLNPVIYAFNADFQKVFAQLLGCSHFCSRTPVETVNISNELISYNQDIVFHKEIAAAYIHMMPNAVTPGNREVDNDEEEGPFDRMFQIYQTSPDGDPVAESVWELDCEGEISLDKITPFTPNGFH
Chain of D(1A) dopamine receptor (Homo sapiens) (P21728 whole entry): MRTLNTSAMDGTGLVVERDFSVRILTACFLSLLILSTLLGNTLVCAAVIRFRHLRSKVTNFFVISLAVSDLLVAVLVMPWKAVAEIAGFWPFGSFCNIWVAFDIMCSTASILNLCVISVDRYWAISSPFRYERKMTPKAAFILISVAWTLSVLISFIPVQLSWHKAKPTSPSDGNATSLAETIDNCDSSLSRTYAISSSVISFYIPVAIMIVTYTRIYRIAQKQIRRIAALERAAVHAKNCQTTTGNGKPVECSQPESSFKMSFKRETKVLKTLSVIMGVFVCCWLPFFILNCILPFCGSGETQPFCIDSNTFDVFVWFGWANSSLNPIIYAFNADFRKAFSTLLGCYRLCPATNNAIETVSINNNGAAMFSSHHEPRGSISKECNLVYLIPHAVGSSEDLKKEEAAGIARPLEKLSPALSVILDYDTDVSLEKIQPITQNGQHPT
T2 sequence (P14416 whole entry, canonical isoform): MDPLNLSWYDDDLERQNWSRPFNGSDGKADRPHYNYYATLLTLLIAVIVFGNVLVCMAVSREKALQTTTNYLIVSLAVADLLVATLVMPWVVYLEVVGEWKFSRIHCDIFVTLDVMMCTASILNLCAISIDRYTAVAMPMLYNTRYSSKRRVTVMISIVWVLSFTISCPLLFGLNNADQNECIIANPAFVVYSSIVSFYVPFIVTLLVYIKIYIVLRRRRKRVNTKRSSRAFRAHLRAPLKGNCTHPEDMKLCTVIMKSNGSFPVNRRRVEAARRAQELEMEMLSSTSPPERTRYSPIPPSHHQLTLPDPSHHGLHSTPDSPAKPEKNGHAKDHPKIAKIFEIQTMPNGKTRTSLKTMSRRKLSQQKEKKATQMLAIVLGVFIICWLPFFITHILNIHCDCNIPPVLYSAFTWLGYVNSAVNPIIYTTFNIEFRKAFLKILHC

One may read the inhibition as the drop in the measured response relative to a control, in per cent. One may read the IC50 as the concentration that gives 50% inhibition. One may read the Emax as the maximal effect, on the per cent scale that the assay sets. Usually Ki stands for the equilibrium dissociation constant of an inhibitor or competing ligand from its target. A word on the EC50: it is the concentration that produces a half-maximal response. For `Cc1cccc(NC(=O)CN2CCN(c3ncccn3)CC2)c1`, the inhibition result in [1], in test [6] and in [8] was “inactive” throughout. Also, the IC50 in test [2] is 197 nM; in [10], more than 100000 nM; in [11], 463 nM. Besides, the Emax in [3] was 39.6%; in test [7] it was 64.6%; in test [9], 58.4%; in test [18], 54.4%; in [20], 24.7%. Also, the Ki is 318 nM in test [4], more than 10000 nM in [12], 5.66 nM in test [17] and 5990 nM in test [22]. Moreover, the result in test [5] and in test [19] was inactive. For the same molecule, the EC50 in test [13] was determined as 3.4 nM; in test [14], 278 nM; in [15], 5580 nM. Besides, the inhibition in test [16] is 80.6%; in test [21], 45%.
Turning to `Cc1cccc(NC(=O)CN2CCN(c3ccccn3)CC2)c1`, the inhibition entry in test [1], in test [6] and in [8] was “inactive” each time. The IC50 was 313 nM in [2], more than 100000 nM in test [10] and 82.7 nM in test [11]. In addition, the Emax in test [3] was 23.9%; in [7], 64.2%; in test [9] it was 49.4%; in test [18], 19%; in test [20], 30.7%. Besides, the Ki was 212 nM in [4], more than 10000 nM in test [12], 1.89 nM in test [17] and 6480 nM in test [22]. The result in test [5] and in [19] was inactive. Besides, the EC50 in test [13] was 3.6 nM; in [14] it was 394 nM; in test [15] it was 6350 nM. Also, the inhibition in [16] is 78.9%; in test [21], 43.2%.

These data come from ChEMBL document CHEMBL4390675, “Dopamine D4 Receptor-Selective Compounds Reveal Structure-Activity Relationships that Engender Agonist Efficacy” (J Med Chem, 2019).
